# hIAP activ: increases human intestinal alkaline phosphatase activity | P09923 | purified human IAP, CDP-Star luminescence, 30 min; active compounds read high; 1 = vehicle-only enzyme, 0 = enzyme-free background | activation factor at 10 µM | 330,000 tested, 0.16% active | AID 2524;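 active = activation factor of the enzyme at least 2-fold when tested at 20 µM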
# Target sequence (P09923 whole entry, looked up): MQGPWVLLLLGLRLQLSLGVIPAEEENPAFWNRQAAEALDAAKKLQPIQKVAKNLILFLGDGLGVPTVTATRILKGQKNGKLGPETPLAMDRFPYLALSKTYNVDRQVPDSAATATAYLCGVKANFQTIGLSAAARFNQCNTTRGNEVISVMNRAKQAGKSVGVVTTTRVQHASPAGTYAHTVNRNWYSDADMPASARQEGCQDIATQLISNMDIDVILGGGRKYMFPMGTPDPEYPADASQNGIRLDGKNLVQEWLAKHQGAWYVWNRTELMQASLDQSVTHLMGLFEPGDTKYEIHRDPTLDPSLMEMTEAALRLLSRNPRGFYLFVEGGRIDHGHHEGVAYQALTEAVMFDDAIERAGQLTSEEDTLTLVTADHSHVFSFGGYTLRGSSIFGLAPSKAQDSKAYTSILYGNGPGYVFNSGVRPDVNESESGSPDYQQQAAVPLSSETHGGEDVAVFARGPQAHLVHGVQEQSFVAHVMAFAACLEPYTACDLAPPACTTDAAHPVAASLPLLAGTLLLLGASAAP
# bIAP inhibitor: blocks bovine intestinal alkaline phosphatase activity | AID 1019 | 190,000 tested, under 10 active | purified bovine IAP, CDP-star luminescence, 30 min | inhibition, % at 20 µM;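 active = over 50% inhibition of intestinal alkaline phosphatase at 20 µM in the single-dose screen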
#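 System: Purified bovine intestinal alkaline phosphatase (IAP) enzyme | Input: IAP diluted 1/65,000,000 in the well | Also added: CDP-star chemiluminescent phosphatase substrate, 30 µM final | Dosing: 20 µM single dose | Times: Enzyme reaction for 30 min at room temperature | Detection: Luminescence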
# mIAP activ: mouse IAP activation; AID 2805; muIAP, CDP-Star luminescence, 30 min; active compounds read high; 1 = vehicle-only enzyme signal, 0 = enzyme-free wells; activation factor at 10 µM; 330,000 tested, 0.24% active;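 active = activation factor of at least 2 at 20 µM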
#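 also added = chemiluminescent substrate CDP-Star | test system = mouse IAP enzyme | signal = chemiluminescence readout | compound = DMSO-dissolved test compounds | incubation = 30 min at room temperature | benchmarks = DMSO wells, no-enzyme wells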
# mIAP block: mouse IAP inhibition; 330,000 tested, 0.2% active; AID 2806; inhibition, % at 10 µM; purified mouse IAP, CDP-Star luminescence, 30 min;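 active = inhibition of at least 40% at 10 µM in the primary screen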;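 note: plate controls were DMSO with enzyme for no effect and no enzyme wells for full effect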
# hIAP block: blocks human intestinal alkaline phosphatase | 330,000 tested, 0.12% active | inhibition, % at 10 µM | purified IAP, CDP-Star luminescence, 30 min | AID 2544 | P09923;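 active = inhibition reaching a set limit with compound at 10 µM in the primary screen, cut at about 35% in these data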;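 note: plate controls were DMSO wells with enzyme for no effect and no-enzyme buffer wells for full effect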
# bIAP act: increases bovine intestinal alkaline phosphatase activity. activation factor at 20 µM. purified bovine IAP, CDP-star luminescence, 30 min; active compounds read high; fold of DMSO-control signal, blank-subtracted. 200,000 tested, 0.17% active;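 active = activation factor of 2 or more at 20 µM, a signal rise over negative controls twice the positive control's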
# hIAP act conf: human IAP activation confirmation. shares compounds with hIAP activ. activation (%Activity, negative = activation), % at 8.3 µM. 880 tested, 10% active. purified IAP, CDP-Star luminescence, 30 min; active compounds read low. AID 434926;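 active = at least twofold enzyme activation in any of six single-dose repeats, which the averaged readout prints as negative percent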
# * hit, by the source's call; · = no result shown; ! = a repeat was not active. Rows were chosen to be rich in hits. Some 0.77% of all compounds tested hit in one or more screens of this group.
SMILES,hIAP activ,bIAP inhibitor,mIAP activ,mIAP block,hIAP block,bIAP act,hIAP act conf
Nc1nc(-c2ccco2)cs1,0.85,30,0.69,31,15,0.7,·
O=C(COC(=O)c1cc(Br)ccc1Cl)NC(=O)NCc1ccccc1,0.97,1,0.91,9,3,1,·
COC(=O)c1ccccc1NC(=S)NC(NC(=O)c1ccccc1[N+](=O)[O-])C(Cl)(Cl)Cl (configuration not stated),0.99,-2,0.9,10,1,1,·
Cc1ccc(C(=O)NNC(=O)CCCCC(=O)NNC(=O)c2ccc(C)cc2)cc1,2.3*,·,1,-4,-131,·,-23
Cc1ccc(C(=O)N(Cc2cccs2)C2CCS(=O)(=O)C2)cc1 (configuration not stated),0.58,·,0.95,5,42*,·,-3
CC(=O)NNc1ncnc2c1cnn2-c1ccc(C)c(C)c1,2.5*,-49,0.85,14,-148,1.5,-78
Cc1c(Cl)cccc1NC(=O)C(=O)NNS(=O)(=O)c1ccc(F)cc1,2.4*,·,0.8,20,-139,·,-20
Cn1cc(C(=O)N2CCc3ccccc32)cn1,2.1*,10,0.87,13,-111,0.9,2
Cc1ccc(NC(=O)CCSCCc2ccccn2)cc1,0.99,11,0.93,7,1,0.9,·
COC(=O)c1ccc(N2NC(=O)/C(=C/c3cc(OC)c(O)c(OC)c3)C2=O)cc1,0.63,·,0.87,13,37*,·,-48
CC1CN(S(=O)(=O)c2ccc(C(=O)OCc3ccc(C#N)cc3)cc2)CC(C)O1 (configuration not stated),0.99,·,0.95,5,1,·,·
CC(C)N(Cc1ccccc1)S(=O)(=O)c1ccc2c(c1)NC(=O)CO2,0.83,·,1.1,-7,17,·,·
CCCOc1cc(N(CC)CC)ccc1/C=C(/C#N)c1nc2ccc(C)cc2[nH]1,0.63,48,0.68,32,37*,0.5,4
Cc1nc2c3cnn(-c4ccc(C)c(C)c4)c3ncn2n1,0.26,6,1,-5,74*,0.9,-27
O=C1C2C3C=CC(C3)C2C(=O)N1c1n[nH]c(-c2ccccc2)n1 (configuration not stated),0.95,47,1,0,5,0.5,·
Cc1ccc(NS(=O)(=O)c2ccc(-c3csc(C)n3)s2)c(C)c1,0.98,·,1,0,2,·,·
CCCCNC(=S)NNC(=O)c1ccco1,0.56,8,0.87,13,44*,0.9,9
Cc1ccccc1OCCC(=O)Nc1ccc(Cl)cc1F,0.97,-11,1,-3,3,1.1,·
Cc1[nH]nc(-c2ccc(O)cc2O)c1Oc1ccccc1,2.1*,-16,1.3,-26,-107,1.2,-17
CCN(CC)c1ccc(/C=N/NC(=O)c2nnn(-c3nonc3N)c2C(C)C)c(O)c1,2*,·,0.86,14,-100,·,32
COC(=O)c1ccc(N2NC(=O)/C(=C/c3cc(OC)c(OC)c(OC)c3)C2=O)cc1,0.99,·,1,-2,1,·,·
O=C(COc1ccccc1Cc1ccccc1)Nc1cccnc1,0.86,·,1,-3,14,·,·
COc1cc2c(cc1OC)C(C)N(C(=O)Nc1ccccc1)CC2 (configuration not stated),0.94,·,0.98,2,6,·,·
CCc1nn(CC(=O)NC2CCN(Cc3ccccc3)CC2)c(=O)c2cc3cc(F)ccc3n12,0.88,·,1,-1,12,·,·
COc1cc(C(=O)NC(=S)NNC(=O)c2cnccn2)cc(OC)c1OC,2.2*,31,0.76,24,-116,0.7,-22
SMILES,hIAP activ,bIAP inhibitor,mIAP activ,mIAP block,hIAP block,bIAP act,hIAP act conf
O=C(NNC(=S)NC(=O)c1ccc(F)cc1)c1ccncc1,2.1*,·,0.77,23,-112,·,-56
CSc1nc2n(n1)C(c1ccccn1)C1=C(CC(C)(C)CC1=O)N2 (configuration not stated),0.82,-1,1,0,18,1,·
COc1cc(/C=C/C(=O)c2ccc(C)c([N+](=O)[O-])c2)cc(OC)c1O,0.53,14,0.61,38,47*,0.9,18
O=C(CCCC(=O)N/N=C\c1ccccn1)N/N=C\c1ccccn1,2*,-6,1,-4,-102,1.1,2
O=C(NNC(=O)c1ccc(Br)o1)c1csc(N2CCOCC2)n1,2.2*,·,0.89,11,-115,·,10
Cc1nn(-c2ccccc2)c2c1C(c1ccncc1)C(C#N)=C(N)O2 (configuration not stated),0.62,4,1,-3,38*,1,-2
C[C@@H]1O[C@@H](O[C@H]2[C@H](O)[C@@H](O)[C@H](Oc3c(-c4ccc(O)cc4)oc4cc(O)cc(O)c4c3=O)O[C@@H]2CO)[C@H](O)[C@H](O)[C@H]1O,1,·,1.1,-5,-4,·,·
O=c1c2c(-c3cccs3)csc2ncn1-c1ccc(Br)cc1,0.39,6,0.86,14,61*,0.9,-112*
O=C1CC(C(=O)Nc2cccc3ccccc23)C2(CCCC2)O1 (configuration not stated),0.91,1,1.1,-9,9,1,·
CC(C)(C)c1ccccc1OCCCCCn1ccnc1,1.4,-36,1.1,-10,-38,1.4,·
O=C(Cn1ncc2c([nH]c3ccccc32)c1=O)NCC1CCN(Cc2ccccc2F)CC1,1,·,1.1,-11,-2,·,·
CSCCC(NC(=O)c1ccccc1Cl)C(=O)NNC(=O)c1csc(N2CCOCC2)n1 (configuration not stated),1.8,·,1,-2,-81,·,·
O=C(NC(=S)NNC(=O)c1ccccc1O)c1ccc(F)cc1,2.1*,·,0.69,31,-108,·,62
c1ccc(CN(CC2=NCCN2)c2ccccc2)cc1,0.98,-2,1.1,-5,19,337*!,-47
O=C(CNc1ccc(F)cc1Cl)Nc1cccc(S(=O)(=O)N2CCCCC2)c1,1.1,·,1.9,-89,-14,·,·
C=CCNC(=S)NNC(=O)c1ccc(OCCCC)cc1,2.1*,8,0.91,9,-108,0.9,2
NS(=O)(=O)c1ccc(-c2ccc(/C=C3\C(=O)Nc4ccccc43)o2)cc1,0.84,·,0.89,11,16,·,·
Cc1cccc(C(=O)c2cn[nH]c2-c2ccc(C)cc2O)c1,1.1,·,1.1,-8,-7,·,·
C[C@@H]1CN([C@@H](C)CO)C(=O)Cc2cc(NC(=O)Nc3ccc(C(F)(F)F)cc3)ccc2O[C@@H]1CN(C)S(=O)(=O)c1ccc(Cl)cc1,1.2,·,1.4,-41,-17,·,·
O=C(NNC(=S)NC(=O)c1ccccc1[N+](=O)[O-])c1ccccc1O,2.4*,-44,0.73,27,-135,1.4,27
CCC(=O)O[C@]1(C(=O)SCF)[C@H](C)C[C@H]2[C@@H]3C[C@H](F)C4=CC(=O)C=C[C@]4(C)[C@@]3(F)[C@@H](O)C[C@@]21C,0.86,·,1,-2,14,·,·
O=C(N/N=C/c1ccc(O)c(O)c1)c1cc(-c2ccccc2)nc2ccccc12,0.22,·,0.71,29,78*,·,27

# Screens deposited in PubChem by Sanford-Burnham Center for Chemical Genomics.
